Assay results reported in ChEMBL document CHEMBL3763019, “Discovery of benzenesulfonamide derivatives as potent PI3K/mTOR dual inhibitors with in vivo efficacies against hepatocellular carcinoma” (Bioorg Med Chem, 2016).

Assays:
[1] = Antiproliferative activity against human OVCAR4 cells incubated for 48 hrs by sulforhodamine B assay; type: functional; conditions: OVCAR-4, 48 h
How it was run: (§1)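 Run externally by the US National Cancer Institute as part of its 60 human cancer cell line cytotoxicity screen (NCI-60).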

[2] = Antiproliferative activity against human NCI-ADR-RES cells incubated for 48 hrs by sulforhodamine B assay; type: functional; how it was run: as §1
786-0 = experiment: Antiproliferative activity against human 786-0 cells incubated for 48 hrs by sulforhodamine B assay; type: functional; conditions: 786-0, 48 h; how it was run: as §1
A498 = experiment: Antiproliferative activity against human A498 cells incubated for 48 hrs by sulforhodamine B assay; type: functional; conditions: A498, 48 h; how it was run: as §1
[3] = Antiproliferative activity against human Caki1 cells incubated for 48 hrs by sulforhodamine B assay; type: functional; conditions: CAKI-1, 48 h; how it was run: as §1
[4] = Antiproliferative activity against human RXF393 cells incubated for 48 hrs by sulforhodamine B assay; type: functional; conditions: RXF 393, 48 h; how it was run: as §1
SN12C = experiment: Antiproliferative activity against human SN12C cells incubated for 48 hrs by sulforhodamine B assay; type: functional; how it was run: as §1
[5] = Antiproliferative activity against human DU145 cells incubated for 48 hrs by sulforhodamine B assay; type: functional; conditions: DU-145, 48 h; how it was run: as §1
MCF7 = experiment: Antiproliferative activity against human MCF7 cells incubated for 48 hrs by sulforhodamine B assay; type: functional; conditions: MCF7, 48 h; how it was run: as §1
T47D = experiment: Antiproliferative activity against human T47D cells incubated for 48 hrs by sulforhodamine B assay; type: functional; how it was run: as §1
[6] = molecular target: Serine/threonine-protein kinase mTOR (Homo sapiens, UniProt P42345); experiment: Inhibition of mTOR kinase (unknown origin) assessed as suppression of ULight-4E-BP1 substrate phosphorylation incubated for 1 hr by lance ultra assay
Mus musculus = experiment: Toxicity in BALB/C nude mouse xenografted with human Bel7404 cells assessed as reduction in body weight at 30 mg/kg, po qd for 14 consecutive days; type: organism-based; conditions: in vivo
How it was run: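 Male BALB/C nude mice were implanted with BEL-7404 cells. When tumors reached 100–300 mm³ (after 12 days), mice were randomized to 6 per treatment group and 8 controls. The drug, suspended in 5% polysorbate 80 in water, was given orally once daily for 14 days from day 13. Body weight and mortality were tracked during dosing, and mice were sacrificed on day 29.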

A549 = experiment: Cytotoxicity against human A549 cells after 72 hrs by MTT assay; type: functional, cell-based; conditions: A549, 72 h
How it was run: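 Log-phase cells at 40,000–50,000 cells/mL in DMEM with 10% FBS and antibiotics were seeded and cultured overnight at 37 °C, 5% CO₂. Compounds were diluted in DMSO/PBS from 10^-4 to 10^-9 M and applied for 72 h. MTT (5 mg/mL stock) was then added for 4 h and absorbance read at 570 nm. IC50 came from nonlinear regression on triplicate wells, averaged.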

[7] = molecular target: Phosphatidylinositol 4,5-bisphosphate 3-kinase catalytic subunit delta isoform (Homo sapiens, UniProt O00329); experiment: Inhibition of PI3K-delta (unknown origin) using PIP2 as substrate incubated for 1 hr by Kinase-Glo luminescent kinase assay
Sequence of Phosphatidylinositol 4,5-bisphosphate 3-kinase catalytic subunit delta isoform (O00329 whole entry, canonical isoform): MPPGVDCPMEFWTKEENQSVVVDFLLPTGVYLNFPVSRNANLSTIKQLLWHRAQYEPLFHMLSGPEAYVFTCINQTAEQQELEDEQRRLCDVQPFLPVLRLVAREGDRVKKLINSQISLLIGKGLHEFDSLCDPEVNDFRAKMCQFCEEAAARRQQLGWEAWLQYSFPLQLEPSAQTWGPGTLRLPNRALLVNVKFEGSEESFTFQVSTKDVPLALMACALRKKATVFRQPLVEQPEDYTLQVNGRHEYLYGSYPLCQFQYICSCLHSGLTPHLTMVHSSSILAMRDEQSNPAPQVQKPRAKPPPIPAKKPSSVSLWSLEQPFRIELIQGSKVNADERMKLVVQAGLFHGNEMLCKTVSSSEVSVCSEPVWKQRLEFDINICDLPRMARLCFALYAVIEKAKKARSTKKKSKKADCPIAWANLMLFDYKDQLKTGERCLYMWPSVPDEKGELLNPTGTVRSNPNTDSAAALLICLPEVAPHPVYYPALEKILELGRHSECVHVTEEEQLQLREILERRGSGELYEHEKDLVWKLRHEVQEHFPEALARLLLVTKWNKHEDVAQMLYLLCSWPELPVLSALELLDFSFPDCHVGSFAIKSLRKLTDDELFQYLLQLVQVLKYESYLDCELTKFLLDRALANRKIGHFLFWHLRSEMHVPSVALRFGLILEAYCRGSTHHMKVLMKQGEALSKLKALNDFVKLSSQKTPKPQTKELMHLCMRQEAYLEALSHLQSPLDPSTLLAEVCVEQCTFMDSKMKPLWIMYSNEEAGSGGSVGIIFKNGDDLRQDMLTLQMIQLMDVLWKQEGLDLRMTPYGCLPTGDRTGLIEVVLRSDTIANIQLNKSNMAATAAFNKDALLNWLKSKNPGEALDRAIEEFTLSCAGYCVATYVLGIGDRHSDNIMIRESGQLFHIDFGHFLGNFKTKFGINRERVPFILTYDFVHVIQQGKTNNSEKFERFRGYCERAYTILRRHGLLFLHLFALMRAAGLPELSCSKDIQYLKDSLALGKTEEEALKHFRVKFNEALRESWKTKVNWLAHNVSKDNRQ

[8] = molecular target: Phosphatidylinositol 4,5-bisphosphate 3-kinase catalytic subunit beta isoform (Homo sapiens, UniProt P42338); experiment: Inhibition of PI3K-beta (unknown origin) after 40 mins by ADP-Glo luminescent kinase assay
Sequence of Phosphatidylinositol 4,5-bisphosphate 3-kinase catalytic subunit beta isoform (P42338 whole entry, canonical isoform): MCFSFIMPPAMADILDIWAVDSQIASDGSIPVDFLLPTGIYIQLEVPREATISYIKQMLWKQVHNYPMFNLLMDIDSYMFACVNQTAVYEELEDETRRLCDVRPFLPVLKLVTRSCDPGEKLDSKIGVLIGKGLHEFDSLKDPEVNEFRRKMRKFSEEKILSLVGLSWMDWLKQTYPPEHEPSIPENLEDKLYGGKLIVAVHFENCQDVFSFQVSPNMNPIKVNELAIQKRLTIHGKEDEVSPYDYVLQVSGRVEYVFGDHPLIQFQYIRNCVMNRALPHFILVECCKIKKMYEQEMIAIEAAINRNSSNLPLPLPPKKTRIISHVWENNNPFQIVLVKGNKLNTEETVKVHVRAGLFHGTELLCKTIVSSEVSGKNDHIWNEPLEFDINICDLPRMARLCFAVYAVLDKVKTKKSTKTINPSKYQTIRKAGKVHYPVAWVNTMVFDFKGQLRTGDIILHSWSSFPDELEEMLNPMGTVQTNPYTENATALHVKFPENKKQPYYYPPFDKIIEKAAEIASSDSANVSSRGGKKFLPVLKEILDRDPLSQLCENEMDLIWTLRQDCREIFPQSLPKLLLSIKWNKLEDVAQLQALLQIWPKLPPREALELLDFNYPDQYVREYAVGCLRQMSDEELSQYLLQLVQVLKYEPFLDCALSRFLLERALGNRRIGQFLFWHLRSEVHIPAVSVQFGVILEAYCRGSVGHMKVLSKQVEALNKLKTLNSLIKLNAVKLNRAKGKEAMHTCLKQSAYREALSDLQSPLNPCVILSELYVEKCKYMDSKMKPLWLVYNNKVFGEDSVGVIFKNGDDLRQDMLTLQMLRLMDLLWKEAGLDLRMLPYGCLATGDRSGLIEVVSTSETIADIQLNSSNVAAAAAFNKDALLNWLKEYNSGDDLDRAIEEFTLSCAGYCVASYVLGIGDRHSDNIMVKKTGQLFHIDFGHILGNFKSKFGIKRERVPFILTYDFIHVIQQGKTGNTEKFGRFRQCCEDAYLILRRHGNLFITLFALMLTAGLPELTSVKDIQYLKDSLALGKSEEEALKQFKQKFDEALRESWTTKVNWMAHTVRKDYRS
How it was run: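 ADP-Glo reagent stopped the reaction (40 min), then detection reagent was added (60 min) and luminescence read. Percent inhibition was derived from RLU.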

[9] = molecular target: T1, Phosphatidylinositol 4,5-bisphosphate 3-kinase catalytic subunit gamma isoform (Homo sapiens, UniProt P48736); experiment: Inhibition of PI3K-gamma (unknown origin) after 40 mins by ADP-Glo luminescent kinase assay
How it was run: (§2)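 Final enzyme was PI3Kβ 4.8 nM and PI3Kγ 7.6 nM. ADP-Glo reagent stopped the reaction (40 min), then detection reagent was added (60 min) and luminescence read. Percent inhibition was derived from RLU.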
Target sequence in this assay (P48736 whole entry, canonical isoform): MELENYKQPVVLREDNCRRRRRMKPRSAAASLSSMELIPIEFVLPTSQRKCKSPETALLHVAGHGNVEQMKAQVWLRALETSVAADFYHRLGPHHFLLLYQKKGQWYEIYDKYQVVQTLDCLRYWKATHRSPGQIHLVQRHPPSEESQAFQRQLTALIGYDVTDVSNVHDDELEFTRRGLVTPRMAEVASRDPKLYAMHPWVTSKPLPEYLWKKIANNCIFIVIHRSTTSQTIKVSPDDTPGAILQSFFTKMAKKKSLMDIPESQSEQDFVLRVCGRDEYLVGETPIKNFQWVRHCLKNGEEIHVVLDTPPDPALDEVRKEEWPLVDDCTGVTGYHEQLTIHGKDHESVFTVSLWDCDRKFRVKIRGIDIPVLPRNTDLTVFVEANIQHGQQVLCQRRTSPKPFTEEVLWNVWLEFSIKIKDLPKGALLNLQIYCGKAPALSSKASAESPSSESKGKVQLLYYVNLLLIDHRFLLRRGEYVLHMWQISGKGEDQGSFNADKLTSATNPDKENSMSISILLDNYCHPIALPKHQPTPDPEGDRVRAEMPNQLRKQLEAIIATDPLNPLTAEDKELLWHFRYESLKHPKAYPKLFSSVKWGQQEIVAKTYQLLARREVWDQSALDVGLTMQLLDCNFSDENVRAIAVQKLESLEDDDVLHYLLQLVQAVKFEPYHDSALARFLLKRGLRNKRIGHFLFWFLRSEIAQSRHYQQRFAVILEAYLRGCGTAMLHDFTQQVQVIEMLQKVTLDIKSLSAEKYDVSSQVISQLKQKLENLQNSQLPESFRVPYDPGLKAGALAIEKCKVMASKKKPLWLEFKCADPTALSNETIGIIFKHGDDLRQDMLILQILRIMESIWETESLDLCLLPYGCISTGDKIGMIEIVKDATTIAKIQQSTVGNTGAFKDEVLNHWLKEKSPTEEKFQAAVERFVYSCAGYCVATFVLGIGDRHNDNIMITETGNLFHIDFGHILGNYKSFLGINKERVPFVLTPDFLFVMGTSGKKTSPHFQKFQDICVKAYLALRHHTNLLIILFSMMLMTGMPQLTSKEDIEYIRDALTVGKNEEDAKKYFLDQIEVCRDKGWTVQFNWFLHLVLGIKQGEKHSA

[10] = molecular target: T1, Phosphatidylinositol 4,5-bisphosphate 3-kinase catalytic subunit gamma isoform; experiment: Inhibition of PI3K-gamma (unknown origin) at 10 nM after 40 mins by ADP-Glo luminescent kinase assay; how it was run: as §2
Target sequence in this assay (P48736 whole entry, looked up, canonical isoform): as the sequence (P48736 whole entry, canonical isoform) above

[11] = Antiproliferative activity against human HOP62 cells incubated for 48 hrs by sulforhodamine B assay; type: functional; conditions: HOP-62, 48 h; how it was run: as §1
[12] = Antiproliferative activity against human HOP92 cells incubated for 48 hrs by sulforhodamine B assay; type: functional; conditions: HOP-92, 48 h
NCI-H226 = experiment: Antiproliferative activity against human NCI-H226 cells incubated for 48 hrs by sulforhodamine B assay; type: functional; conditions: NCI-H226, 48 h; how it was run: as §1
NCI-H23 = experiment: Antiproliferative activity against human NCI-H23 cells incubated for 48 hrs by sulforhodamine B assay; type: functional; conditions: NCI-H23, 48 h; how it was run: as §1
[13] = Antiproliferative activity against human HCT116 cells incubated for 48 hrs by sulforhodamine B assay; type: functional; conditions: HCT-116, 48 h; how it was run: as §1
HT-29 = experiment: Antiproliferative activity against human HT-29 cells incubated for 48 hrs by sulforhodamine B assay; type: functional; conditions: HT-29, 48 h; how it was run: as §1
[14] = Antiproliferative activity against human SNB19 cells incubated for 48 hrs by sulforhodamine B assay; type: functional; conditions: SNB-19, 48 h; how it was run: as §1
[15] = Antiproliferative activity against human LOXIMVI cells incubated for 48 hrs by sulforhodamine B assay; type: functional; conditions: LOX IMVI; how it was run: as §1
M14 = experiment: Antiproliferative activity against human M14 cells incubated for 48 hrs by sulforhodamine B assay; type: functional; conditions: M14, 48 h; how it was run: as §1
SK-MEL-5 = experiment: Antiproliferative activity against human SK-MEL-5 cells incubated for 48 hrs by sulforhodamine B assay; type: functional; conditions: SK-MEL-5, 48 h; how it was run: as §1
[16] = Antiproliferative activity against human UACC62 cells incubated for 48 hrs by sulforhodamine B assay; type: functional; conditions: UACC-62, 48 h
[17] = Antiproliferative activity against human IGROV1 cells incubated for 48 hrs by sulforhodamine B assay; type: functional; conditions: IGROV-1, 48 h
[18] = read-out: pLC50 (the source's name) (converted)

## COc1ncc(-c2ccc3nccc(C#CCN4CCN(S(C)(=O)=O)CC4)c3c2)cc1NS(=O)(=O)c1ccc(F)cc1F
[1]
  GI50: 257 nM
[1]; [18]
  CC50: 46800 nM
[1]; read-out: pTGI (converted)
  TGI: 11500 nM
[2]
  GI50: 355 nM
[2]; [18]
  CC50: 79400 nM
[2]; read-out: pTGI (converted)
  TGI: 12000 nM
786-0
  GI50: 44.7 nM
786-0; [18]
  CC50: 49000 nM
786-0; read-out: pTGI (converted)
  TGI: 1450 nM
A498
  GI50: 37.1 nM
A498; [18]
  CC50: 2190 nM
A498; read-out: pTGI (converted)
  TGI: 245 nM
[3]
  GI50: 155 nM
[3]; [18]
  CC50: 40700 nM
[3]; read-out: pTGI (converted)
  TGI: 13800 nM
[4]
  GI50: 51.3 nM
[4]; [18]
  CC50: 11700 nM
[4]; read-out: pTGI (converted)
  TGI: 427 nM
SN12C
  GI50: 102 nM
SN12C; [18]
  CC50: > 100000 nM
SN12C; read-out: pTGI (converted)
  TGI: 12300 nM
[5]
  GI50: 100 nM
[5]; [18]
  CC50: 41700 nM
[5]; read-out: pTGI (converted)
  TGI: 12900 nM
MCF7
  GI50: < 10 nM
MCF7; [18]
  CC50: 49000 nM
MCF7; read-out: pTGI (converted)
  TGI: 1780 nM
T47D
  GI50: < 10 nM
T47D; [18]
  CC50: > 100000 nM
T47D; read-out: pTGI (converted)
  TGI: 13.5 nM
[6]
  IC50: 5.4 nM
Mus musculus
  Activity: Non-toxic
A549
  IC50: 1780 nM
[7]
  IC50: 14 nM
[8]
  IC50: 9.4 nM
[9]
  IC50: 2.7 nM
[10]
  inhibition: 95%
[11]
  GI50: < 10 nM
[11]; [18]
  CC50: 63100 nM
[11]; read-out: pTGI (converted)
  TGI: 2820 nM
[12]
  GI50: 13.8 nM
[12]; [18]
  CC50: 58900 nM
NCI-H226
  GI50: 245 nM
NCI-H226; [18]
  CC50: 7240 nM
NCI-H226; read-out: pTGI (converted)
  TGI: 1820 nM
NCI-H23
  GI50: 295 nM
NCI-H23; [18]
  CC50: 20000 nM
NCI-H23; read-out: pTGI (converted)
  TGI: 2690 nM
[13]
  GI50: 138 nM
[13]; [18]
  CC50: 5750 nM
[13]; read-out: pTGI (converted)
  TGI: 1660 nM
HT-29
  GI50: 20.4 nM
HT-29; [18]
  CC50: 35500 nM
HT-29; read-out: pTGI (converted)
  TGI: 1510 nM
[14]
  GI50: 355 nM
[14]; [18]
  CC50: 15100 nM
[14]; read-out: pTGI (converted)
  TGI: 2510 nM
[15]
  GI50: 81.3 nM
[15]; [18]
  CC50: 5620 nM
[15]; read-out: pTGI (converted)
  TGI: 1350 nM
M14
  GI50: 72.4 nM
M14; [18]
  CC50: 19100 nM
M14; read-out: pTGI (converted)
  TGI: 1580 nM
SK-MEL-5
  GI50: 195 nM
SK-MEL-5; [18]
  CC50: 2950 nM
SK-MEL-5; read-out: pTGI (converted)
  TGI: 550 nM
[16]
  GI50: 33.1 nM
[16]; [18]
  CC50: 3240 nM
[16]; read-out: pTGI (converted)
  TGI: 282 nM
[17]
  GI50: < 10 nM
[17]; [18]
  CC50: > 100000 nM
